“And” between values parts separate entries of the source, which are not always exact repeats. Identical values can stand only once. Positions of bridges follow the written chain, without caps; N, C: chain ends. Non-standard residues stand in square brackets, D forms with d. Residues, ends and D or L forms follow the SMILES beside them. dPhe(4-Cl) = N[C@H](Cc1ccc(Cl)cc1)C(=O)O; dPhe(4-F) = N[C@H](Cc1ccc(F)cc1)C(=O)O; d2Nal = N[C@H](Cc1ccc2ccccc2c1)C(=O)O; d3Pal = N[C@H](Cc1cccnc1)C(=O)O
Tests used:
[1] = tested on: Rattus norvegicus; assay: Effect of oral administration of compound (1 mg) on LH secretion by castrated male rats; ng of LH/mL; assay type: functional
Method in brief: (§1)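 Adult Sprague-Dawley male rats, castrated under light ether anesthesia 7-10 days before assay. Peptide dissolved in 2 N HOAc, then diluted in 0.1% BSA-0.04 M phosphate buffer pH 7.4. Given by gavage tube (0.5 mL) under ether. Blood sampled before treatment and 5 h after. Plasma LH in ng/mL, mean ± SEM, five rats per treatment.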

[2] = tested on: Rattus norvegicus; assay: In vivo antiovulatory assay (AOA) carried out in rats injected sc; assay type: functional
Method in brief: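 Antiovulatory assay following Corbin and Beattie. Cycling rats injected sc at noon on proestrus with peptide dissolved in saline (200 μL). Dose in micrograms; read-out is the number of rats ovulating out of the total.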

[3] = target: T1, Gonadotropin-releasing hormone receptor (Rattus norvegicus, UniProt P30969); assay: Inhibitory binding constant for Gonadotropin-releasing hormone receptor
T1 sequence (P30969 whole entry): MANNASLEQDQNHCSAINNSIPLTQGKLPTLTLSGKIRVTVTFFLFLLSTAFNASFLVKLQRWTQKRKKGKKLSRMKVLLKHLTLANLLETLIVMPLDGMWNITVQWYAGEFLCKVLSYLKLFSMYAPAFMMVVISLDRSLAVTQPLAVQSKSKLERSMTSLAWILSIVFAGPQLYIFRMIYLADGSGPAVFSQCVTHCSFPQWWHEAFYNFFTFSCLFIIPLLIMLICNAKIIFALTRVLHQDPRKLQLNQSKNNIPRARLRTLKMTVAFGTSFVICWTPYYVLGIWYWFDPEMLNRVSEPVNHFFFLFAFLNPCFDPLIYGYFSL

[4] = target: T2, Gonadotropin-releasing hormone receptor (Rattus norvegicus) (UniProt P30969); assay: Inhibition of GnRH-stimulated LH secretion by cultured dispersed anterior pituitary cells; assay type: functional, cell-based; conditions: Pituitary gland cell
T2 sequence (whole entry): T1 sequence (P30969 whole entry)
Method in brief: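 Cultured dispersed anterior pituitary cells. Antagonist inhibition of GnRH-stimulated LH secretion measured. Potency expressed relative to the standard [Ac-Δ3Pro1,DFpa2,DTrp3,6]GnRH (=1), with confidence range in parentheses.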

[5] = species on record: Rattus norvegicus; assay: Effect on GnRH-induced LH secretion in intact male rats at 100 ug of compound along with 50 ng of GnRH; ng of LH/mL; assay type: functional
Method in brief: (§2)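 Intact adult male Sprague-Dawley rats. Antagonist injected iv into the jugular vein (1 mL) under ether, immediately before GnRH. Peptide dissolved in 2 N HOAc, then diluted in 0.1% BSA-0.04 M phosphate buffer pH 7.4. Blood taken 10 min after injection. Plasma LH in ng/mL ± SEM, six rats per treatment.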

[6] = tested on: Rattus norvegicus; assay: Effect of oral administration of compound (3 mg) on LH secretion by castrated male rats; ng of LH/mL; assay type: functional; method in brief: as §1
[7] = species on record: Rattus norvegicus; assay: Effect on GnRH-induced LH secretion in intact male rats at 25 ug of compound along with 50 ng of GnRH; ng of LH/mL; assay type: functional; method in brief: as §2
[8] = species on record: Rattus norvegicus; assay: Effect on GnRH-induced LH secretion in intact male rats at 50 ng of compound; ng of LH/mL; assay type: functional
[9] = species on record: Rattus norvegicus; assay: Effect on GnRH-induced LH secretion in intact male rats at 20 ng of compound; ng of LH/mL; assay type: functional

Kd [3] [nM] | Relative potency [4] | SMILES | Activity [1] | Dose [2] | Activity [5] | Activity [6] | Activity [7] | Activity [8] | Activity [9]
0.64 | 0.6 | CC(=O)N[C@H](Cc1ccc2ccccc2c1)C(=O)N[C@H](Cc1ccc(F)cc1)C(=O)N[C@H](Cc1c[nH]c2ccccc12)C(=O)N[C@@H](CO)C(=O)N[C@@H](Cc1ccc(O)cc1)C(=O)N[C@H](CCCN=C(N)N)C(=O)N[C@@H](CC(C)C)C(=O)N[C@@H](CCCN=C(N)N)C(=O)N1CCC[C@H]1C(=O)NCC(N)=O (Ac-[d2Nal][dPhe(4-F)][dW]SY[dR]LRPG-NH2) | 6.4 | 1 µg |  |  |  |  | 
 |  | CC(=O)N[C@H](Cc1ccc2ccccc2c1)C(=O)N[C@H](Cc1ccc(Cl)cc1)C(=O)N[C@H](Cc1cccnc1)C(=O)N[C@H]1CSSC[C@@H](C(N)=O)NC(=O)[C@@H]2CCCN2C(=O)[C@H](CCCNC(=N)N)NC(=O)[C@H](CC(C)C)NC(=O)[C@@H](Cc2cccnc2)NC(=O)[C@H](CCCNC(=N)N)NC1=O (Ac-[d2Nal][dPhe(4-Cl)][d3Pal]CR[d3Pal]LRPC-NH2; disulfide 4-10) |  | 10 µg and 25 µg | 1.4 | 8.31 | 1.62 |  | 
 |  | CC(C)C[C@H](NC(=O)CNC(=O)[C@H](Cc1ccc(O)cc1)NC(=O)[C@H](CO)NC(=O)[C@H](Cc1c[nH]c2ccccc12)NC(=O)[C@H](Cc1cnc[nH]1)NC(=O)[C@@H]1CCC(=O)N1)C(=O)N[C@@H](CCCNC(=N)N)C(=O)N1CCC[C@H]1C(=O)NCC(N)=O [GONADORELIN] |  |  |  |  |  | 2.42 | 1.84

From ChEMBL document CHEMBL1124067, “Design of potent cyclic gonadotropin releasing hormone antagonists” (J Med Chem, 1988)
